This is an account of results in ChEMBL document CHEMBL1153538, “Discovery of novel antileishmanial agents in an attempt to synthesize pentamidine-aplysinopsin hybrid molecule” (J Med Chem, 2009).

In data set [1] the test system is Leishmania donovani. In words: Antileishmanial activity against Leishmania donovani MHOM/IN/Dd8 amastigote carrying firefly luciferase gene infected in mouse J774A1 cells assessed as relative luminescence unit at 10 ug/mL after 72 hrs. The data set is classed as functional. As to conditions: MHOM/IN/Dd8, J774.A1, 72 h.
For data set [2], the system named is Leishmania donovani. In words: Ratio of drug to pentamidine for antileishmanial activity against Leishmania donovani MHOM/IN/Dd8 in mouse J774A1 cells by intracellular amastigote assay. The class given is functional, J774.A1.
Data set [3] deals with Leishmania donovani. In words: Antileishmanial activity against Leishmania donovani MHOM/IN/Dd8 […] carrying firefly luciferase gene infected in mouse J774A1 cells assessed as relative luminescence unit at 10 ug/mL after 72 hrs. The data set is classed as functional. As to conditions: for inhibition at 10 µg/mL: MHOM/IN/Dd8, J774.A1, 72 h; for inhibition: J774.A1.

Data set [4] has as its system Leishmania donovani. In words: Antileishmanial activity against Leishmania donovani MHOM/IN/Dd8 amastigote carrying firefly luciferase gene infected in mouse J774A1 cells assessed as relative luminescence unit after 72 hrs. The class given is functional, organism-based. As to conditions: MHOM/IN/Dd8, J774.A1, 72 h. Put shortly: (§1)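 J774A.1 macrophages (1.5 × 10⁴/well) were seeded in RPMI-1640 with 10% FCS at 37 °C under CO₂. After 24 h they were infected with stationary-phase luciferase-expressing promastigotes (4 × 10³/well). The medium was then replaced with compound at 0.195-12.5 μg/mL for 72 h. Steady Glo luminescence (RLU) was read, and inhibition was calculated against untreated controls. IC50 values are the mean of two independent assays.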

In another data set the test system is KB. The data set can be described thus: Cytotoxicity against human KB cells by MTT assay. The class given is cell-based. Put shortly:
(§2)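 J774A.1 or KB cells were grown in RPMI with 10% FCS. Exponentially growing cells (1 × 10⁴/well) were exposed to a range of compound concentrations (DMSO stocks diluted in medium) for 72 h at 37 °C. MTT was added for 2 h, formazan was dissolved in DMSO, and absorbance was read at 544 nm. IC50 was the concentration giving 50% viability loss versus medium-only cells, estimated by template.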

Data set [5] is described as follows: Selectivity index, ratio of IC50 for Leishmania donovani MHOM/IN/Dd8 amastigote to IC50 for human KB cells.
Data set [6] has as its system Leishmania donovani. The data set can be described thus: Antileishmanial activity against Leishmania donovani MHOM/IN/Dd8 amastigote carrying firefly luciferase gene infected in mouse J774A1 cells assessed as relative luminescence unit at 12.5 ug/mL after 72 hrs. As to conditions: for inhibition: J774.A1. The data set is classed as functional. Put shortly:
as §1

The subject of data set [7] is J774.A1. The data set can be described thus: Cytotoxicity against mouse J774A1 at 12.5 ug/mL by MTT assay. The class given is cell-based.
Data set [8] deals with Leishmania donovani. In words: Antileishmanial activity against Leishmania donovani MHOM/IN/Dd8 amastigote infected in golden hamster assessed as parasite reduction at 50 mg/kg, ip for 5 consecutive days. The class given is functional. Details: scale not given: the % may be the effect or the level left. As to conditions: route intraperitoneal. Put shortly:
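Golden hamsters (40-45 g) were infected intracardially with 1 × 10⁷ amastigotes. Animals with +1 infection by spleen biopsy were randomized, 5-6 per sample. Intraperitoneal dosing started 2 days after biopsy and ran for 5 consecutive days. Biopsies taken 7 days after the last dose were Giemsa-stained and counted. Percentage inhibition was corrected for initial burden and the rise in untreated controls.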

Data set [9] deals with J774.A1. The data set can be described thus: Cytotoxicity against mouse J774A1 by MTT assay. The data set is classed as cell-based. Put shortly: as §2

Converted amounts (≈) assume the structure as drawn. The source made the active and inactive calls. The rule behind the calls is not given here. Where only a bound is given, the exact number is not on record here.

As to `NC(=O)c1ccc(OCCCCCn2cc(/C=C3\NC(=S)NC3=O)c3ccccc32)cc1` (mixture of isomers), the inhibition at 10 µg/mL in the data set with Leishmania donovani [1] turned out to be 48.9%.
With `CN1C(=S)NC(=O)/C1=C\c1cn(CCCCCOc2ccc(/C(N)=N/O)cc2)c2ccccc12`, in the data set with Leishmania donovani [2], the “fold change (FC)” value is listed as 10. Besides, the inhibition at 10 µg/mL in the data set on Leishmania donovani [3] was 88.2%; in the data set on Leishmania donovani [1], 99.3%. For the same compound, the concentration for half-maximal inhibition (IC50) was 2 µM in the data set on Leishmania donovani [4] and 108 µM with KB. Further, the “Ratio IC50” value in data set [5] is 53.4.
For the compound `N#Cc1ccc(OCCCCCn2cc(/C=C3\NC(=S)NC3=O)c3cc(Br)ccc32)cc1` (mixture of isomers), the inhibition at 10 µg/mL in the data set with Leishmania donovani [1] worked out at 12.6%.
On to `N#Cc1ccc(OCCCCCn2cc(/C=C3\NC(=S)NC3=O)c3cccnc32)cc1`, for which the IC50 is 6.5 µM in the data set on Leishmania donovani [4] and 187 µM with KB. The “Ratio IC50” value in data set [5] was 28.6. Further, the inhibition at 10 µg/mL in the data set with Leishmania donovani [1] turned out to be 97%.
On to `O=C1NC(=S)N/C1=C\c1c[nH]c2ccccc12`, for which the inhibition entry in the data set on Leishmania donovani [6] and with Leishmania donovani [3] was “inactive” in each case.
`N#Cc1ccc(OCCCCCn2cc(/C=C3\N/C(=N/c4ccccc4)NC3=O)c3ccccc32)cc1`: in the data set with Leishmania donovani [6], the inhibition result was “inactive”. Moreover, the inhibition at 10 µg/mL in the data set with Leishmania donovani [3] worked out at 92.8%.
As to `N/C(=N\O)c1ccc(OCCCCCn2cc(/C=C3\NC(=S)NC3=O)c3ccccc32)cc1` (mixture of isomers), in the data set on Leishmania donovani [1], the inhibition at 10 µg/mL is 0%.
Regarding `N#Cc1ccc(OCCCCCn2cc(/C=C3\NC(=S)NC3=O)c3ccccc32)cc1`, the Activity result is recorded as “Non-toxic” with J774.A1 [7] and 62.1% with Leishmania donovani [8]. Further, in the data set on Leishmania donovani [6] (MHOM/IN/Dd8, J774.A1, 72 h), the inhibition at 12.5 µg/mL amounted to 62%. In addition, in the data set with Leishmania donovani [3], the inhibition at 10 µg/mL came out at 95.1%. Besides, in the data set on Leishmania donovani [4], the IC50 came to 18.2 µM.
`CCCC/N=C1\NC(=O)/C(=C/c2cn(CCCCCOc3ccc(C#N)cc3)c3ccccc23)N1`: in the data set on Leishmania donovani [6], the inhibition result was “inactive”. Also, in the data set on Leishmania donovani [3], the inhibition at 10 µg/mL was found to be 88%.
`O=C1NC(=S)N/C1=C\c1cn(CCCCCN2CCN(c3ccccc3)CC2)c2ccccc12`: the IC50 with J774.A1 [9] was > 100 µg/mL. Also, the inhibition result with Leishmania donovani [6] was “inactive”. Besides, in the data set on Leishmania donovani [3], the inhibition at 10 µg/mL turned out to be 88.3%.
Take `N#Cc1ccc(OCCCCCCn2cc(/C=C3\NC(=S)NC3=O)c3ccccc32)cc1`: the midpoint of inhibition in the data set with J774.A1 [9], the IC50, lay at 2.3 µg/mL (≈ 5.17 µM). The inhibition at 10 µg/mL with Leishmania donovani [3] is 71.3%.
Taken in the same sequence, the figures for `CSC1=N/C(=C\c2cn(CCCCCOc3ccc(C#N)cc3)c3ccccc23)C(=O)N1` were > 100 µg/mL and 75.4%.
Consider `N#Cc1ccc(OCCCCCn2cc(/C=C3\N/C(=N/Cc4ccccc4)NC3=O)c3ccccc32)cc1`, for which, in the data set on Leishmania donovani [6], the inhibition result was “inactive”. Moreover, the inhibition at 10 µg/mL in the data set with Leishmania donovani [3] was 93.9%.
Turning to `N#Cc1ccc(OCCCCCn2cc(/C=C3\NC(=O)NC3=O)c3ccccc32)cc1`, the IC50 in the data set with J774.A1 [9] worked out at 33 µg/mL (≈ 79.6 µM). Besides, the inhibition entry with Leishmania donovani [6] and in the data set on Leishmania donovani [3] was “inactive” throughout.
As to `O=C1N/C(=N\Cc2ccccc2)N/C1=C\c1c[nH]c2ccccc12`, the inhibition result in the data set with Leishmania donovani [6] and in the data set with Leishmania donovani [3] was “inactive” each time.
In the case of `O=C1NC(=S)N/C1=C\c1cn(CCCCCOc2ccccc2)c2ccccc12`, the IC50 in the data set on J774.A1 [9] is > 100 µg/mL. In addition, the inhibition at 10 µg/mL with Leishmania donovani [3] amounted to 40.7%.
On to `COc1ccc(C/N=C2\NC(=O)/C(=C/c3cn(CCCCCOc4ccc(C#N)cc4)c4ccccc34)N2)cc1OC`, for which the inhibition entry in the data set with Leishmania donovani [6] is “inactive”. Also, the inhibition at 10 µg/mL in the data set on Leishmania donovani [3] came out at 93.7%.
As for `N#Cc1ccc(OCCCCCn2cc(C=O)c3ccccc32)cc1`, the inhibition entry with Leishmania donovani [6] and in the data set with Leishmania donovani [3] was “inactive” throughout.
On to `CSC1=N/C(=C\c2cn(CCCCCOc3ccc(C#N)cc3)c3ccccc23)C(=O)N1C`, for which the IC50 in the data set with J774.A1 [9] is > 100 µg/mL. Besides, in the data set with Leishmania donovani [3], the inhibition at 10 µg/mL was determined as 63.2%.
For `COc1ccc(C/N=C2\NC(=O)/C(=C/c3c[nH]c4ccccc34)N2)cc1OC`, the inhibition result in the data set with Leishmania donovani [6] and in the data set with Leishmania donovani [3] was “inactive” each time.
The compound `CN1C(=S)NC(=O)/C1=C\c1cn(CCCCCOc2ccc(C#N)cc2)c2ccccc12` gave a half-inhibitory concentration (IC50) with J774.A1 [9] of 14.8 µg/mL (≈ 33.3 µM). In the data set on Leishmania donovani [3], the inhibition at 10 µg/mL worked out at 46.4%.
Regarding `Nc1cc(OCCCCCn2cc(/C=C3\NC(=S)NC3=O)c3ccccc32)ccn1`, the inhibition at 10 µg/mL with Leishmania donovani [1] was determined as 32.2%.
Take `N#Cc1ccc(OCCCCn2cc(/C=C3\NC(=S)NC3=O)c3ccccc32)cc1`: in the data set on J774.A1 [9], the IC50 is > 100 µg/mL. For the same compound, the inhibition at 10 µg/mL with Leishmania donovani [3] was determined as 58.8%.
Regarding `N#Cc1ccc(OCCCCCn2cc(/C=C3\NC(=N)NC3=O)c3ccccc32)cc1`, the inhibition at 10 µg/mL in the data set with Leishmania donovani [1] was determined as 0%.
As for `N=C(N)c1ccc(OCCCCCOc2ccc(C(=N)N)cc2)cc1.O=S(=O)(O)CCO`, the figures for the IC50 with Leishmania donovani [4] and with KB were 20.4 µM and 2.7 µM, respectively. In data set [5], the “Ratio IC50” value was <1.
